Assay results as given in ChEMBL document CHEMBL1772946, “Identification and initial SAR of silybin: an Hsp90 inhibitor” (Bioorg Med Chem Lett, 2011).
Active and inactive are the calls of the source. The calls are words filed in the database; no cut-off is given here.

Legend:
SK-BR-3 = assay: Antiproliferative activity against estrogen receptor-deficient human SKBR3 cells expressing HER2; type: functional
In short: (§1)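 Cell proliferation assay against SKBr3 (ER-negative, HER2-overexpressing) and MCF-7 (ER-positive) breast cancer cells. Values are mean ± standard deviation of at least two separate experiments, each performed in triplicate.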

MCF7 = assay: Antiproliferative activity against human MCF7 cells expressing estrogen receptor; type: functional; in short: as §1
[1] = biological target: T1, Heat shock protein HSP 90 (Oryctolagus cuniculus) (UniProt P11500); conditions: 1 ug/ml
T1 sequence (whole entry): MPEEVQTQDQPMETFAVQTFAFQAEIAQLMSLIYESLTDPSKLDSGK

[2] = biological target: T1, Heat shock protein HSP 90 (Oryctolagus cuniculus); conditions: 1 ug/ml; remark: listed apart in the source
[3] = biological target: T2, Heat shock protein HSP90 (Homo sapiens) (UniProt P07900+P08238); assay: Inhibition of Hsp90 in human MCF7 cells assessed as degradation after 24 hrs by Western blot analysis
[4] = biological target: T2, Heat shock protein HSP90 (Homo sapiens); assay: Inhibition of Hsp90 in human MCF7 cells assessed as Raf degradation after 24 hrs by Western blot analysis; type: cell-based
In short: (§2)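 MCF-7 breast cancer cells were treated for 24 h with a range of compound concentrations. Cell lysates were probed by Western blot for Her2, Raf, Akt and Hsp90, with actin as a non-client control.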

[5] = biological target: T2, Heat shock protein HSP90 (Homo sapiens); assay: Inhibition of Hsp90 in human MCF7 cells assessed as Akt degradation after 24 hrs by Western blot analysis; type: cell-based; in short: as §2
[6] = biological target: T2, Heat shock protein HSP90 (Homo sapiens); assay: Inhibition of Hsp90 in human MCF7 cells assessed as Her2 degradation after 24 hrs by Western blot analysis; type: cell-based; in short: as §2
[7] = biological target: T2, Heat shock protein HSP90 (Homo sapiens); assay: Inhibition of Hsp90 in human MCF7 cells assessed as Hsp90 degradation at 50 to 1000 uM by Western blot analysis; type: cell-based
[8] = biological target: T2, Heat shock protein HSP90 (Homo sapiens); assay: Inhibition of Hsp90 in human MCF7 cells assessed as Raf degradation at 50 to 1000 uM by Western blot analysis; type: cell-based
[9] = biological target: T2, Heat shock protein HSP90 (Homo sapiens); assay: Inhibition of Hsp90 in human MCF7 cells assessed as Akt degradation at 50 to 1000 uM by Western blot analysis; type: cell-based
[10] = biological target: T1, Heat shock protein HSP 90 (Oryctolagus cuniculus); assay: Inhibition of Hsp90-dependent activation of [35S]-labeled His-tagged […] in rabbit reticulocyte lysate by anti-His-tag pull down assay
Oryctolagus cuniculus = organism: Oryctolagus cuniculus; assay: Inhibition of Hsp90/Cdc37 interaction with [35S]-labeled His-tagged […] in rabbit reticulocyte lysate at 2 mM by Western blot analysis
[11] = biological target: T1, Heat shock protein HSP 90 (Oryctolagus cuniculus); assay: Inhibition of Hsp90-dependent activation of [35S]-labeled His-tagged […] in rabbit reticulocyte lysate at 2 mM by anti-His-tag pull down assay
[12] = biological target: T1, Heat shock protein HSP 90 (Oryctolagus cuniculus); assay: Inhibition of Hsp90-dependent maturation of [35S]-labeled His-tagged […] in rabbit reticulocyte lysate at 2 mM by anti-His-tag pull down assay
[13] = biological target: T2, Heat shock protein HSP90 (Homo sapiens); assay: Inhibition of Hsp90 in human MCF7 cells assessed as Her2 degradation at 50 to 1000 uM by Western blot analysis; type: cell-based

SMILES	Activity (SK-BR-3) [µM]	Activity (MCF7) [µM]	also measured
COc1cc(C2Oc3cc(/C=C/C(=O)c4c(O)cccc4O)ccc3OC2CO)ccc1O (configuration not stated)	25.03	22.58	–
COc1cc(C2Oc3cc(/C=C/C(=O)c4ccccc4O)ccc3OC2CO)ccc1O (configuration not stated)	19.87	12.07	–
COc1cc(C2Oc3cc([C@H]4Oc5cc(O)cc(O)c5C(=O)[C@@H]4O)ccc3OC2CO)ccc1O (stereo in doubt; 24) [SILIBININ]	196.3	196.4	–
COc1cc(C2Oc3cc(C4CC(=O)c5c(O)cccc5O4)ccc3OC2CO)ccc1O (configuration not stated)	47.73	50.32	–
COC1=C2C[C@@H](C)C[C@H](OC)[C@H](O)[C@@H](C)/C=C(\C)[C@H](OC(N)=O)[C@@H](OC)/C=C\C=C(/C)C(=O)NC(=CC1=O)C2=O	–	–	inhibition [1]: Active; inhibition [2]: Active
COc1cc(C2Oc3cc(/C=C/C(=O)c4cc(O)ccc4O)ccc3OC2CO)ccc1O (configuration not stated)	35.84	12.17	–
COc1cc(C2Oc3cc(C4Oc5cc(O)ccc5C(=O)C4O)ccc3OC2CO)ccc1O (configuration not stated)	16.04	11.92	–
COc1cc(C2Oc3cc([C@H]4Oc5cc(O)cc(O)c5C(=O)[C@@H]4O)ccc3OC2CO)ccc1O (stereo in doubt) [SILIBININ]	197	222.8	–
COc1cc(C2Oc3cc(C4CC(=O)c5c(O)cc(O)cc5O4)ccc3OC2CO)ccc1O (configuration not stated)	101.2	104.2	–
COc1cc(C2Oc3cc(C4Oc5ccc(O)cc5C(=O)C4O)ccc3OC2CO)ccc1O (configuration not stated)	13.41	17.8	–
COc1cc(C2Oc3cc(C4CC(=O)c5cc(O)ccc5O4)ccc3OC2CO)ccc1O (configuration not stated)	15.63	15.62	inhibition [3]: Dose-dependent effect; inhibition [4]: Dose-dependent effect; inhibition [5]: Dose-dependent effect; inhibition [6]: Dose-dependent effect
COc1cc(C2Oc3cc(C4Oc5ccccc5C(=O)C4O)ccc3OC2CO)ccc1O (configuration not stated)	11.12	13.42	inhibition [3]: Dose-dependent effect; inhibition [4]: Dose-dependent effect; inhibition [5]: Dose-dependent effect; inhibition [6]: Dose-dependent effect
COc1cc(C2Oc3cc([C@H]4Oc5cc(O)cc(O)c5C(=O)[C@@H]4O)ccc3OC2CO)ccc1O (stereo in doubt)	–	–	inhibition [7]: Active; inhibition [8]: Active; inhibition [9]: Active; inhibition [10]: Dose-dependent effect; inhibition (Oryctolagus cuniculus): inactive; inhibition [11]: Active; inhibition [12]: Active; inhibition [13]: Active
COc1cc(C2Oc3cc(C4CC(=O)c5ccc(O)cc5O4)ccc3OC2CO)ccc1O (configuration not stated)	41.91	41.58	–
COc1cc(C2Oc3cc(C4CC(=O)c5ccccc5O4)ccc3OC2CO)ccc1O (configuration not stated)	16.25	13.66	–
COc1cc(C2Oc3cc(/C=C/C(=O)c4c(O)cc(O)cc4O)ccc3OC2CO)ccc1O (configuration not stated)	111.4	109.3	–
O=C1c2c(O)cc(O)cc2OC(c2ccc3c(c2)OC(c2ccc(O)cc2)C(CO)O3)C1O (configuration not stated)	210.6	138.7	–
COc1cc(C2Oc3cc(C4Oc5cccc(O)c5C(=O)C4O)ccc3OC2CO)ccc1O (configuration not stated)	11.9	17.66	–
COc1cc(C2Oc3cc(/C=C/C(=O)c4ccc(O)cc4O)ccc3OC2CO)ccc1O (configuration not stated)	37.14	16.91	–
